Measured values: ChEMBL document CHEMBL4610112, “Novel Pyrrolopyridone Bromodomain and Extra-Terminal Motif (BET) Inhibitors Effective in Endocrine-Resistant ER+ Breast Cancer with Acquired Resistance to Fulvestrant and Palbociclib” (J Med Chem, 2020)

Key:
[1] = Growth inhibition of fulvestrant-resistant human MCF7:CFR cells measured after 5 days by Hoechst 33342 dye based imaging analysis; format: functional, cell-based; settings: 120 h
Outline: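 MCF-7:CFR cells kept 2 days in phenol red-free RPMI 1640 with 10% charcoal–dextran FBS, then seeded at 2000 cells/well. Single treatment at 0.1 nM–10 μM (0.1% DMSO final) for 5 days. Nuclei stained with Hoechst 33342 and counted by imaging. Survival normalized to DMSO (100%) and JQ1 3 μM (0%). Mean ± SEM from at least two passages, triplicates in each.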

[2] = biological target: ATPase family AAA domain-containing protein 2 (Homo sapiens, UniProt Q6PL18); assay: Binding affinity to human partial length ATAD2A (Q981 to R1108 residues) expressed in bacterial expression system by BROMOscan assay
Outline: (§1)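 BROMOscan panel of 40 bromodomains. Kd for DNA-tagged bromodomains determined by competition against an immobilized proprietary reference ligand.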

[3] = biological target: ATPase family AAA domain-containing protein 2B (Homo sapiens, UniProt Q9ULI0); assay: Binding affinity to human partial length ATAD2B (Q955 to R1082 residues) expressed in bacterial expression system by BROMOscan assay; outline: as §1
[4] = biological target: Bromodomain adjacent to zinc finger domain protein 2B (Homo sapiens, UniProt Q9UIF8); assay: Binding affinity to human partial length BAZ2B (S2054 to S2168 residues) expressed in bacterial expression system by BROMOscan assay; outline: as §1
[5] = biological target: Bromodomain-containing protein 7 (Homo sapiens, UniProt Q9NPI1); assay: Binding affinity to human partial length BRD7 (L125 to R254 residues) expressed in mammalian expression system by BROMOscan assay; outline: as §1
[6] = biological target: Bromodomain-containing protein 8 (Homo sapiens, UniProt Q9H0E9); assay: Binding affinity to human partial length BRD8 BD2 (D1095 to F1235 residues) expressed in mammalian expression system BROMOscan assay; outline: as §1
[7] = biological target: Bromodomain and PHD finger-containing protein 3 (Homo sapiens, UniProt Q9ULD4); assay: Binding affinity to human partial length BRPF3 (E588 to G701 residues) expressed in bacterial expression system by BROMOscan assay; outline: as §1
[8] = biological target: Nucleosome-remodeling factor subunit BPTF (Homo sapiens, UniProt Q12830); assay: Binding affinity to human partial length FALZ (S2791 to H2911 residues) expressed in bacterial expression system by BROMOscan assay; outline: as §1
[9] = biological target: Histone acetyltransferase KAT2A (Homo sapiens, UniProt Q92830); assay: Binding affinity to human partial length GCN5L2 (E726 to K837 residues) expressed in bacterial expression system by BROMOscan assay; outline: as §1
Protein polybromo-1 = Protein polybromo-1 (Homo sapiens, UniProt Q86U86); assay: Binding affinity to human partial length PBRM1 bromodomain 2 (S178 to E291 residues) expressed in bacterial expression system by BROMOscan assay; outline: as §1
[10] = biological target: Histone acetyltransferase KAT2B (Homo sapiens, UniProt Q92831); assay: Binding affinity to human partial length PCAF (G715 to D831 residues) expressed in bacterial expression system by BROMOscan assay; outline: as §1
[11] = biological target: SWI/SNF-related matrix-associated actin-dependent regulator of chromatin subfamily A member 2 (Homo sapiens, UniProt P51531); assay: Binding affinity to human partial length SMARCA2 (S1377 to Q1486 residues) expressed in bacterial expression system by BROMOscan assay; outline: as §1
[12] = biological target: SWI/SNF-related matrix-associated actin-dependent regulator of chromatin subfamily A member 4 (Homo sapiens, UniProt P51532); assay: Binding affinity to human partial length SMARCA4 (A1448 to S1575 residues) expressed in bacterial expression system by BROMOscan assay; outline: as §1
[13] = biological target: Transcription intermediary factor 1-alpha (Homo sapiens, UniProt O15164); assay: Binding affinity to human partial length TRIM24 phd bromodomain (P790 to P977 residues) expressed in bacterial expression system by BROMOscan assay; outline: as §1
[14] = biological target: E3 ubiquitin-protein ligase TRIM33 (Homo sapiens, UniProt Q9UPN9); assay: Binding affinity to human partial length TRIM33 phd bromodomain (D882 to A1087 residues) expressed in bacterial expression system by BROMOscan assay; outline: as §1
[15] = biological target: Bromodomain and WD repeat-containing protein 1 (Homo sapiens, UniProt Q9NSI6); assay: Binding affinity to human partial length WDR9 bromodomain 2 (A1310 to E1430 residues) expressed in bacterial expression system by BROMOscan assay; outline: as §1
[16] = Growth inhibition of fulvestrant-resistant human MCF7:CFR 3D spheroid cells at 100 nM supplemented with fresh medium containing compound every 2 to 3 days for 9 days by celltitre-glo assay relative to control; format: functional
Outline: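 MCF-7:CFR cells seeded at 1000 cells/well in ultralow-attachment round-bottom plates and grown 24 h untreated as spheroids. Half the medium then replaced with 2× treatment medium, repeated every 2–3 days. Viability read by CellTiter-Glo 3D luminescence at day 9 and normalized to blank (medium plus reagent).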

[17] = Growth inhibition of tamoxifen-sensitive human MCF7:WS8 cells measured after 5 days by Hoechst 33342 dye based imaging analysis; format: functional; settings: MCF7:WS8, 120 h
Outline: (§2)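 Cells seeded at 2000/well in their maintenance medium, treated once the next day with compound (0.1 nM–10 μM; 0.1% DMSO final). Day 5 Hoechst 33342 staining with imaging count. Survival normalized to DMSO (100%) and JQ1 3 μM (0%). IC50 given as mean ± SEM from at least two passages, each in triplicate.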

[18] = Growth inhibition of tamoxifen-resistant human MCF7:5C cells measured after 5 days by Hoechst 33342 dye based imaging analysis; format: functional; settings: 120 h; outline: as §2
MCF7:TAM1 = assay: Growth inhibition of tamoxifen-resistant human MCF7:TAM1 cells measured after 5 days by Hoechst 33342 dye based imaging analysis; format: functional, cell-based; settings: MCF7:TAM1, 120 h; outline: as §2
T47D = assay: Growth inhibition of tamoxifen-sensitive human T47D cells measured after 5 days by Hoechst 33342 dye based imaging analysis; format: functional, cell-based; settings: 120 h; outline: as §2
[19] = Growth inhibition of human T47D:TDG cells harboring ESR1 D538G mutant measured after 5 days by Hoechst 33342 dye based imaging analysis; format: functional; settings: 120 h; outline: as §2
[20] = Growth inhibition of tamoxifen and palbociclib-resistant human MCF7:CPR cells measured after 5 days by Hoechst 33342 dye based imaging analysis; format: functional; settings: 120 h; outline: as §2
Cytochrome P450 3A4 = Cytochrome P450 3A4 (Homo sapiens, UniProt P08684); assay: Inhibition of human CYP3A4; format: ADME
Cytochrome P450 3A4, sequence (P08684 whole entry): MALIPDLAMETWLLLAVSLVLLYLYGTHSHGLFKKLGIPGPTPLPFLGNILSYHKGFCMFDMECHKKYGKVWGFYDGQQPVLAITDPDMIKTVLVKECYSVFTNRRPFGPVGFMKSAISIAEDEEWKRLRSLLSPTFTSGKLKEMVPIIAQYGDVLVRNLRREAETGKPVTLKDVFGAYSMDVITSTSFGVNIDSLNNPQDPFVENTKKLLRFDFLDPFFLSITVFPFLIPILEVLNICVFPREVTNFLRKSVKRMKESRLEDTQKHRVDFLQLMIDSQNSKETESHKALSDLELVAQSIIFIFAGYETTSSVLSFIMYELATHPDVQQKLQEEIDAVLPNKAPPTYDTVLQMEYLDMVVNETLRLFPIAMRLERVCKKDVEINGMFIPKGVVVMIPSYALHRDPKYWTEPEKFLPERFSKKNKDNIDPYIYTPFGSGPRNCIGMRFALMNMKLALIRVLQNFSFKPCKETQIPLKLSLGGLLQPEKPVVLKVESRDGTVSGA

Protein polybromo-1, sequence (Q86U86 whole entry, the tested form may be a part): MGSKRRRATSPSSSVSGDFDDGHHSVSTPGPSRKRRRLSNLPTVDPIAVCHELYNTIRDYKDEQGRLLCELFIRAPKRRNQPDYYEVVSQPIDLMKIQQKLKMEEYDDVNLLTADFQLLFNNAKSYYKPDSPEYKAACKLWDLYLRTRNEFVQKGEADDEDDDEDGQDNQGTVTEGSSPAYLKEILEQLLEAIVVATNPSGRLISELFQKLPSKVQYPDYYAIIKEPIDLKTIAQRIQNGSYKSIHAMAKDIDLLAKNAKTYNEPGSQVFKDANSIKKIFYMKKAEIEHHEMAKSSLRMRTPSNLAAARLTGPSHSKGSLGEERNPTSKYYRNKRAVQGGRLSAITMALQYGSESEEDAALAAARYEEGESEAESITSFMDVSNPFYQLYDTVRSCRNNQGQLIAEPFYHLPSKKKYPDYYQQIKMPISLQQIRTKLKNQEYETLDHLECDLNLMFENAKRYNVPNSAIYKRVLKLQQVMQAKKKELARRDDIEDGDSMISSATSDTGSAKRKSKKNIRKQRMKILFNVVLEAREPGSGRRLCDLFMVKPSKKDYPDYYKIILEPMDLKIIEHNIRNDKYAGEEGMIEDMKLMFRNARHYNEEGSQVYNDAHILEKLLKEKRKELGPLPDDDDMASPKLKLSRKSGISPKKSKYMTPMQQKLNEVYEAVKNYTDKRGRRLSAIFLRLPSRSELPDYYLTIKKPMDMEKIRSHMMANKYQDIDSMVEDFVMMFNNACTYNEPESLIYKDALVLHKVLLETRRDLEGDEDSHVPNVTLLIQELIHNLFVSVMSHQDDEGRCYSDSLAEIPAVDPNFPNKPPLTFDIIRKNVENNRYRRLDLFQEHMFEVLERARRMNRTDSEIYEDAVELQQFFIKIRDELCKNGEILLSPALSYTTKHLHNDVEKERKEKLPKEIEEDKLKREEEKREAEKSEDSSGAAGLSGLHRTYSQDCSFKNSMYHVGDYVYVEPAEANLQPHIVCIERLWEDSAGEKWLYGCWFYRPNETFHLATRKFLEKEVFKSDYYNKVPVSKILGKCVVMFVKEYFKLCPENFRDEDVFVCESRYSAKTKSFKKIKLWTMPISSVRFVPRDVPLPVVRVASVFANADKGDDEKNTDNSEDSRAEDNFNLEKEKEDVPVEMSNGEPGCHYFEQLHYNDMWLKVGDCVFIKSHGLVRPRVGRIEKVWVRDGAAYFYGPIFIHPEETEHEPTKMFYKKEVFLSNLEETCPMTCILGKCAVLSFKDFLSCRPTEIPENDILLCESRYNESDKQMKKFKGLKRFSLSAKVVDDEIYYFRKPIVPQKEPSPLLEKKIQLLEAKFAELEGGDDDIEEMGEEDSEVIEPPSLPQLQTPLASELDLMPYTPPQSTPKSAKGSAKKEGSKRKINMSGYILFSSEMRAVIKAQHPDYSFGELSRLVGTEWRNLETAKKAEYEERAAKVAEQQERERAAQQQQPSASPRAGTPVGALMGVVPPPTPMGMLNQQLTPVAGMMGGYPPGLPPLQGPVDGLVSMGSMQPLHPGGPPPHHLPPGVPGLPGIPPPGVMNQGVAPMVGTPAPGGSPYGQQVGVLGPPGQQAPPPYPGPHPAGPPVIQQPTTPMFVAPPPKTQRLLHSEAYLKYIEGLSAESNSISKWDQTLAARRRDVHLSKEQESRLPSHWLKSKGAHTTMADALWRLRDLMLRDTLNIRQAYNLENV
Histone acetyltransferase KAT2A, sequence (Q92830 whole entry, the tested form may be a part): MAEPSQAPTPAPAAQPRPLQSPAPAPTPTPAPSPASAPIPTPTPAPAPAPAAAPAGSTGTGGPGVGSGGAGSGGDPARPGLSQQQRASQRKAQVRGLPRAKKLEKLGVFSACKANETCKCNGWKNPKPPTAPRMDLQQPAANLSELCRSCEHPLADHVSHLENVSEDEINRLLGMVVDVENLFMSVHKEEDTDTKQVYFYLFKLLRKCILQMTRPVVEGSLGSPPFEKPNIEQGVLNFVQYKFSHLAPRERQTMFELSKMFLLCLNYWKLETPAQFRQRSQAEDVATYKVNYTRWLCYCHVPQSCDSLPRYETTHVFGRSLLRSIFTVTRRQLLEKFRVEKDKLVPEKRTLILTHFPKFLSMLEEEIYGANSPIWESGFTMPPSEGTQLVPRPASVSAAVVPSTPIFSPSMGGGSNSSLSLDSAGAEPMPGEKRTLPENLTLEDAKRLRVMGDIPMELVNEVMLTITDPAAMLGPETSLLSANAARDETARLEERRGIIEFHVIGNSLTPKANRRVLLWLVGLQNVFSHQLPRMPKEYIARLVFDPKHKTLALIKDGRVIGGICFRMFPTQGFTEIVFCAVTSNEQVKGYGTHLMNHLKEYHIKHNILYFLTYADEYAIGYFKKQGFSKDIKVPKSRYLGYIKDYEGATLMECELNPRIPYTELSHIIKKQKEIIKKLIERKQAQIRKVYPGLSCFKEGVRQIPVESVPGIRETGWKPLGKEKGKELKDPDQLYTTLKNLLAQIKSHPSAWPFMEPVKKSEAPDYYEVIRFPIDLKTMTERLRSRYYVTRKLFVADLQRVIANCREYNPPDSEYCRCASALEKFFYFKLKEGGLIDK
Histone acetyltransferase KAT2B, sequence (Q92831 whole entry, the tested form may be a part): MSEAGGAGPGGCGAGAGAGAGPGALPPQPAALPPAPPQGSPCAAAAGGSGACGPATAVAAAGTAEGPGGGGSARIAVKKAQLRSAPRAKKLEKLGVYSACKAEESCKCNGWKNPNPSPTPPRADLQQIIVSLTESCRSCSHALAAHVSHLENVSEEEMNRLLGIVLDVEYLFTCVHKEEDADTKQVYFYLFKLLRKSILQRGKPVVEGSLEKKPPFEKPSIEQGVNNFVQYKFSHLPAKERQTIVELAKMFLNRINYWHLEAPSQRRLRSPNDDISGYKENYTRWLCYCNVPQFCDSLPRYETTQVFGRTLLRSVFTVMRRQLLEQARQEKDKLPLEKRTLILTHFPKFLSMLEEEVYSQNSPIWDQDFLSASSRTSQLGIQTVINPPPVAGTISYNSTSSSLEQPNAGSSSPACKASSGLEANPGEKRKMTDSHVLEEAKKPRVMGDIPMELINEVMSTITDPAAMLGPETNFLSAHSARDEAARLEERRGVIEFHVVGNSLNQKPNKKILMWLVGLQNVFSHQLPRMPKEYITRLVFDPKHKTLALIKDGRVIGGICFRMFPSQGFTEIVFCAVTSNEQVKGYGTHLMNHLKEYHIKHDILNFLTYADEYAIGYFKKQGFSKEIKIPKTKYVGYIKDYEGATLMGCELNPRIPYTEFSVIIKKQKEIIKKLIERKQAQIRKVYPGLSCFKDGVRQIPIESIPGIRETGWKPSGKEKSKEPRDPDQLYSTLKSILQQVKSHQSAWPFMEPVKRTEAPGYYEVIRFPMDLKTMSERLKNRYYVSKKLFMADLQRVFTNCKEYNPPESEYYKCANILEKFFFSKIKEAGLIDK
E3 ubiquitin-protein ligase TRIM33, sequence (Q9UPN9 whole entry, the tested form may be a part): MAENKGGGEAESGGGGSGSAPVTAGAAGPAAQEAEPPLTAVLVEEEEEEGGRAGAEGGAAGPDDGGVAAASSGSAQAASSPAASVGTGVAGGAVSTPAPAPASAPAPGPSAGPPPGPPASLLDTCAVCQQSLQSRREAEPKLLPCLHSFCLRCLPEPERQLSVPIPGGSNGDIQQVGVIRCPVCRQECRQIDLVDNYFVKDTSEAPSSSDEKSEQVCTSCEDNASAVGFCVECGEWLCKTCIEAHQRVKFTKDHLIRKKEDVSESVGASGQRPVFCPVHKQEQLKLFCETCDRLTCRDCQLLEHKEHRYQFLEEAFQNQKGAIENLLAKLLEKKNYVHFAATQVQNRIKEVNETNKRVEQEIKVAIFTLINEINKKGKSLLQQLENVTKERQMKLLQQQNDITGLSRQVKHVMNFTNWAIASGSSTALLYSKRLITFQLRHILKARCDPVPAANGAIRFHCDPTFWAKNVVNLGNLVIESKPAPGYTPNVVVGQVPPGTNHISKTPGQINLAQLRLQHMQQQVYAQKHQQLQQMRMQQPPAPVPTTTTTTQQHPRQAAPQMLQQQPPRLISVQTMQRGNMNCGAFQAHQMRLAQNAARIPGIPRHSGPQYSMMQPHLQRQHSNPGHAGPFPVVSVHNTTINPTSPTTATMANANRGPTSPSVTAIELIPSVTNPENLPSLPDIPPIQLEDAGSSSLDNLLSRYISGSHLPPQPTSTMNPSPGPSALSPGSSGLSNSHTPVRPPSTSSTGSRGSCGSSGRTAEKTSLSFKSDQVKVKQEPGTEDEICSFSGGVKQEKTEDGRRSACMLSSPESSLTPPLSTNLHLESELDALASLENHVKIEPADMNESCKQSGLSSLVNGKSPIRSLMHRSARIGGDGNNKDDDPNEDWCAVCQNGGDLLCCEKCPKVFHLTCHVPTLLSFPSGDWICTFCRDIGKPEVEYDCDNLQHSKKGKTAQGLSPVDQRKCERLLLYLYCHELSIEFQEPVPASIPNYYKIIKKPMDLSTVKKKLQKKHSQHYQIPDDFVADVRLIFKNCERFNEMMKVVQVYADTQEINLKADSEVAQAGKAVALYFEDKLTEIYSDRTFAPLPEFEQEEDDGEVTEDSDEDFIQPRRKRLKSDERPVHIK

**Q.** Which IC50 [1] does the source give for `CCS(=O)(=O)Nc1cc(-c2cn(C)c3c(=O)[nH]ccc23)cc2c1ccn2C(C)(c1ccccn1)c1ccccn1` here?
**A.** 0.9 nM

**Q.** And the Kd [2]?
**A.** > 10000 nM

**Q.** What about the Kd [3] of the same molecule?
**A.** > 10000 nM

**Q.** What about the Kd [4] of the same molecule?
**A.** > 10000 nM

**Q.** And the Kd [5]?
**A.** > 10000 nM

**Q.** And the Kd [6]?
**A.** > 10000 nM

**Q.** What about the Kd [7] of the same molecule?
**A.** > 10000 nM

**Q.** What about the Kd [8] of the same molecule?
**A.** > 10000 nM

**Q.** What about the Kd [9] of the same molecule?
**A.** > 10000 nM

**Q.** What about the Kd (Protein polybromo-1) of the same molecule?
**A.** > 10000 nM

**Q.** And the Kd [10]?
**A.** > 10000 nM

**Q.** What about the Kd [11] of the same molecule?
**A.** > 10000 nM

**Q.** And the Kd [12]?
**A.** > 10000 nM

**Q.** And the Kd [13]?
**A.** > 10000 nM

**Q.** What about the Kd [14] of the same molecule?
**A.** > 10000 nM

**Q.** What about the Kd [15] of the same molecule?
**A.** > 10000 nM

**Q.** And the “growth inhibition (GI)” value [16]?
**A.** 100%

**Q.** And the IC50 ([17]; read-out: IC50)?
**A.** < 10 nM

**Q.** And the IC50 ([17]; read-out: pIC50 (converted))?
**A.** 3.98 nM

**Q.** What about the IC50 ([18]; read-out: IC50) of the same molecule?
**A.** < 10 nM

**Q.** And the IC50 ([18]; read-out: pIC50 (converted))?
**A.** 2 nM

**Q.** What about the IC50 (MCF7:TAM1; read-out: IC50) of the same molecule?
**A.** < 10 nM

**Q.** What about the IC50 (MCF7:TAM1; read-out: pIC50 (converted)) of the same molecule?
**A.** 3.16 nM

**Q.** What about the IC50 (T47D; read-out: IC50) of the same molecule?
**A.** < 10 nM

**Q.** What about the IC50 (T47D; read-out: pIC50 (converted)) of the same molecule?
**A.** 3.16 nM

**Q.** What about the IC50 ([19]; read-out: IC50) of the same molecule?
**A.** < 10 nM

**Q.** And the IC50 ([19]; read-out: pIC50 (converted))?
**A.** 6.31 nM

**Q.** And the IC50 [20]?
**A.** < 10 nM

**Q.** What about the IC50 (Cytochrome P450 3A4) of the same molecule?
**A.** ≥ 10000 nM
